ChEMBL document CHEMBL1141747, “New bisbenzylisoquinolines, fatty acid amidic aporphines, and a protoberberine from Formosan Cocculus orbiculatus” (J Nat Prod, 2005)
In brackets after ≈: the same amount, converted by molar mass.

Key:
HepG2 = experiment: Cytotoxicity against human HepG2 cells; format: functional, cell-based
MDA-MB-231 = experiment: Cytotoxicity against human MDA-MB-231 cells; format: functional, cell-based
[1] = Cytotoxicity against human HONE1 cells at 20 ug/mL; format: functional
Outline: (§1)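 Samples were tested on the cells at two fixed concentrations, 20 and 4 µg/mL. The value is reported as percent inhibition at each concentration.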

NUGC-3 [2] = experiment: Cytotoxicity against human NUGC3 cells at 20 ug/mL; format: functional; outline: as §1
[3] = Cytotoxicity against human HONE1 cells at 4 ug/mL; format: functional; outline: as §1
MCF7 = experiment: Cytotoxicity against human MCF7 cells; format: functional, cell-based
NUGC-3 [4] = experiment: Cytotoxicity against human NUGC3 cells at 4 ug/mL; format: functional; outline: as §1
[5] = Cytotoxicity against human Hep3B cells; format: functional, cell-based, Hep 3B2
P388 = experiment: Antitumor activity against mouse P388 cells xenografted in mouse; format: functional

SMILES | IC50 (HepG2) [µg/mL] | IC50 (MDA-MB-231) [µg/mL] | inhibition at 20 µg/mL [1] [%] | inhibition at 20 µg/mL (NUGC-3 [2]) [%] | inhibition at 4 µg/mL [3] [%] | IC50 (MCF7) [µg/mL] | inhibition at 4 µg/mL (NUGC-3 [4]) [%] | IC50 [5] [µg/mL] | T/C (P388) [%]
COc1ccc2c(c1O)[C@]13CCN[C@@H](C2)C1C(OC)[C@@H](O)[C@@H](O)C3 (some centres not stated) | 2 (≈ 5.96 µM) | 1.2 (≈ 3.58 µM) | 84 | 96 | 82 | 2 (≈ 5.96 µM) | 82 | 2 (≈ 5.96 µM) | 166
COc1cc2c(c(OC)c1OC)CCN1C(=O)c3c(ccc(OC)c3OC)C[C@@H]21 | 23.5 (≈ 58.8 µM) | > 30 |  |  |  | > 30 |  | > 30 | 
COc1ccc2cc1Oc1ccc(cc1)C[C@H]1c3cc(O)c(c(OC)c3CC[N+]1(C)C)Oc1cc3c(cc1OC)CC[N+](C)=C3C2.[Cl-].[Cl-] | > 30 | > 30 |  |  |  | > 30 |  | > 30 | 
COc1cc2c3c4c1Oc1cc5c(cc1O4)C(=NCC5)Cc1ccc(O)c(c1)Oc1ccc(cc1)C[C@@H]3N(C)CC2 [DEHYDROAPATELINE] | 3.61 (≈ 6.6 µM) | 4.71 (≈ 8.62 µM) | 98 | 98 | 0 | 16.3 (≈ 29.8 µM) | 0 | 4.82 (≈ 8.82 µM) | 
COc1ccc2cc1Oc1ccc(cc1)C[C@H]1c3c(cc(OC)c4c3Oc3cc5c(cc3O4)CCN(C)[C@H]5C2)CCN1C [ISOTRILOBINE] | 0.6 (≈ 1.04 µM) | 1.6 (≈ 2.77 µM) | 100 | 100 | 79 | 3.9 (≈ 6.76 µM) | 0 | 0.75 (≈ 1.3 µM) | 
CC(=O)O[C@H]1C(=O)[C@@]2(C)[C@H]([C@H](OC(=O)c3ccccc3)[C@]3(O)C[C@H](OC(=O)[C@H](O)[C@@H](NC(=O)c4ccccc4)c4ccccc4)C(C)=C1C3(C)C)[C@]1(OC(C)=O)CO[C@@H]1C[C@@H]2O [PACLITAXEL] | 0.18 (≈ 0.211 µM) | 0.12 (≈ 0.141 µM) |  |  |  | 0.14 (≈ 0.164 µM) |  | 0.08 (≈ 0.0937 µM) | 
